What all share (type): functional
For assay [1], the system named is Felis catus. As to the kind of experiment: Tested for the percent change in blood pressure after administration in cat. The essentials: (§1)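 Cats 2-4 kg, either sex, anesthetized with pentobarbital sodium 30 mg/kg ip, pretreated with atropine sulfate 0.2 mg/kg iv. Compounds in saline given as iv bolus via femoral catheter. Blood pressure and heart rate recorded. Right cardioaccelerator nerve stimulated at 2 Hz, 5-ms pulses, 20–25 V supramaximal; inhibition of the positive chronotropic response measured, with ED50 calculated. Haloperidol 100 µg/kg iv given beforehand for blockade.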

In assay [2] the test system is Felis catus. In words: Tested for the change in heart rate after administration in cat. The procedure, abridged: as §1
The species entered for assay [3] is Felis catus. As to the kind of experiment: Tested for the inhibition of cardioaccelerator nerves in cat. The settings on record: read-out: ID50 (the source's name). The essentials:
as §1

For assay [4], the species on record is Rattus norvegicus. As to the kind of experiment: Tested for the alteration in rat CNS transmitter synthesis by […] of 5-HTP from olfactory tubercle. Set-up: concentration or dose not given beside the values. The procedure, abridged:
(§2)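 Rat in vivo synthesis-index model (Carlsson): test compound 4.0 mg/kg sc given 30 min before GBL 750 mg/kg ip in distilled water; apomorphine 4.0 mg/kg sc 5 min before GBL. Five min after GBL, NSD 1015 100 mg/kg ip in saline; decapitation 30 min later. Dopa in caudate nucleus and 5-HTP in olfactory tubercle measured, expressed as percent of saline+GBL control; p < 0.05 criterion.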

Assay [5] is filed under the species Rattus norvegicus. As to the kind of experiment: Tested for the alteration in rat CNS transmitter synthesis by […] of Dopa from caudate nucleus. Set-up: concentration or dose not given beside the values. The essentials:
as §2

Assay [6] is described as follows: Tested for the ratio between rat rotation and the potency to apomorphine. The procedure, abridged:
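Rats with unilateral substantia nigra 6-hydroxydopamine lesions (6 µg in 3 µl). HCl salts in saline given sc, screened at 2 mg/kg; contralateral turns recorded automatically for at least 1 h as turns per hour. Dose-response curves used 4-5 animals; potency ratio to apomorphine with 95% CI calculated over 60 min after dosing.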

Molecules are shown by their SMILES.

The source of these data is ChEMBL document CHEMBL1122098, “2-Amino-4,7-dimethoxyindan derivatives: synthesis and assessment of dopaminergic and cardiovascular actions” (1982).

`CCCN(CCC)C1Cc2c(OC)ccc(OC)c2C1`: the BP change with Felis catus [1] is recorded as -16.6%. The HR in the assay on Felis catus [2] is given as -6.4 beats min-1. Moreover, the ED50 in the assay listed under Felis catus [3] stood at 0.107 µmol/kg. Also, the Control in the assay listed under Rattus norvegicus [4] is 51.5%; in the assay filed under Rattus norvegicus [5] it was 31.8%. In addition, the Ratio in assay [6] is 0.13.

As to `COc1ccc(OC)c2c1CC(N)C2`, the BP change with Felis catus [1] is 6.3%. In addition, in the assay with Felis catus [2], the HR is 0 beats min-1. Further, the ED50 in the assay filed under Felis catus [3] turned out to be 1.55 µmol/kg. Further, the Control in the assay filed under Rattus norvegicus [4] is recorded as 109.7%; in the assay listed under Rattus norvegicus [5], 94%. Moreover, in assay [6], the Ratio came out at 8.7.

Take `COc1ccc(OC)c2c1CC(N(C)C)C2`: the BP change with Felis catus [1] came out at 51.8%. The compound also displayed an HR with Felis catus [2] of 3.2 beats min-1. Further, in the assay filed under Felis catus [3], the ED50 worked out at 1.16 µmol/kg. Further, the Ratio in assay [6] was determined as 0.019.

As to `CN1CCc2cccc3c2[C@H]1Cc1ccc(O)c(O)c1-3` [APOMORPHINE], the ED50 in the assay filed under Felis catus [3] came out at 0.103 µmol/kg. This compound gave a Control in the assay listed under Rattus norvegicus [5] of 18.3%. The Ratio in assay [6] was 1.

For `CNC1Cc2c(OC)ccc(OC)c2C1`, the BP change in the assay with Felis catus [1] worked out at 28.1%. The compound further displayed an HR with Felis catus [2] of 2.5 beats min-1. Further, the ED50 in the assay filed under Felis catus [3] was determined as 1.23 µmol/kg. Besides, the Control in the assay listed under Rattus norvegicus [4] is listed as 94.7%; in the assay listed under Rattus norvegicus [5] it was 67.9%. In addition, the Ratio in assay [6] turned out to be 8.2.

With `COc1ccc(OC)c2c1CC(NC(C)C)C2`, the BP change with Felis catus [1] came to 3.8%. The compound also returned an HR with Felis catus [2] of 0 beats min-1. For the same compound, in the assay listed under Felis catus [3], the ED50 turned out to be 1.1 µmol/kg.

`CNC1CCc2c(OC)ccc(OC)c2C1` (configuration not stated): the Control in the assay filed under Rattus norvegicus [4] is given as 33.2%; in the assay listed under Rattus norvegicus [5], 103.8%. For the same compound, in assay [6], the Ratio is 3.9.

Consider `CCCNC1Cc2c(OC)ccc(OC)c2C1`, for which, in the assay with Felis catus [1], the BP change amounted to 0.7%. In addition, the HR in the assay on Felis catus [2] is -3.2 beats min-1. In the assay listed under Felis catus [3], the ED50 was 1.1 µmol/kg. For the same compound, the values for the Control in the assay listed under Rattus norvegicus [4] and in the assay listed under Rattus norvegicus [5] were 104.7% and 79.1%, respectively. The Ratio in assay [6] was 7.4.
